Legend:
CCRF-CEM = test: The compound was tested for inhibition of P-glycoprotein mediated daunomycin efflux in multidrug resistant CCRF-CEM vcr1000 cells.; format: functional, cell-based; settings: Homo sapiens
How it was run: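 Vincristine-selected CCRF-CEM vcr1000 T-lymphoblasts grown in RPMI1640 with 10% FCS, selecting agent removed at least 1 week before use. Cells at 1 × 10^6/mL preloaded with 3.2 µM daunomycin (final) for 30 min at 37 °C, pelleted, then resuspended in 37 °C medium with modulator (eight concentrations, 1:2.5 dilutions, 3 nM–500 µM range). Samples taken at 0, 60, 120, 180 and 240 s into ice-cold stop medium containing verapamil (10 µg/mL final). An exponential fit gives the first-order rate constant (Vmax/Km) as the slope at time zero. Efflux in parental CCRF-CEM cells, set to equal initial fluorescence, is subtracted as passive diffusion. EC50 comes from Vmax/Km versus concentration, as mean ± SD of at least three independent experiments.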

[1] = Lipophilicity (log kw value) was determined; format: physicochemical; settings: reversed-phase HPLC, methanol/buffer pH 7.4
How it was run: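 Reversed-phase HPLC on an RP-8 column (5 µm), eluent methanol/aqueous phase adjusted to pH 7.4 with 1/60 M Soerensen buffer, detection at 254 nm. log k′ measured at 70%, 60% and 50% methanol, then extrapolated to 0% methanol by linear regression to give log kw.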

[2] = Partition coefficient (logP); format: physicochemical; settings: octanol/water
How it was run: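 Computed, not measured: fragmentation method of Ghose et al. on a topological basis. Structures built and minimized with the MM2 force field. Conformation-independent log P values.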

Row | EC50 (CCRF-CEM) | Log kw [1] | logP [2] | SMILES
1 | 5.64 µM | 5.47 | 3.92 | Cc1ccc(C(=O)O[C@H]2[C@H](C)Nc3ccccc3[C@@H]2N2CCCC2)cc1
2 | 1430 µM |  | 1.24 | CN[C@H]1c2cc(C#N)ccc2OC(C)(C)[C@@H]1O
3 | 59.1 µM | 4.35 | 3.12 | CC1(C)Oc2ccc(C#N)cc2[C@H](NCc2ccccc2)[C@H]1O
4 | 0.43 µM | 6.1 | 4.51 | Cc1ccc(C(=O)N2c3ccccc3[C@H](N3CCN(Cc4ccccc4)CC3)[C@@H](O)[C@@H]2C)cc1
5 | 46.8 µM |  | 1.79 | CC(C)(C)OC(=O)CN[C@H]1c2cc(C#N)ccc2OC(C)(C)[C@@H]1O
6 | 7.98 µM | 4.2 | 3.34 | Cc1ccc(C(=O)N2c3ccccc3[C@H](N3CCCC3)[C@@H](O)[C@@H]2C)cc1
7 | 1.96 µM |  | 4.2 | CCN(CC)CCCC(C)N[C@H]1c2ccccc2N(C(=O)c2ccc(C)cc2)[C@@H](C)[C@@H]1O (stereo partly drawn)
8 | 2.43 µM |  | 3.76 | CC(C)(C)OC(=O)CN(Cc1ccccc1)[C@H]1c2cc(C#N)ccc2OC(C)(C)[C@@H]1O
9 | 3.26 µM | 5.38 | 4.52 | Cc1ccc(C(=O)N2c3ccccc3[C@H](NCc3ccccc3)[C@@H](O)[C@@H]2C)cc1
10 | 0.64 µM | 5.53 | 3.11 | CC1(C)Oc2ccc(C#N)cc2[C@H](N2CCN(Cc3ccccc3)CC2)[C@H]1O
11 | 0.34 µM |  | 4.78 | CCN(CC)CCCC(C)N[C@H]1c2ccccc2N[C@@H](C)[C@@H]1OC(=O)c1ccc(C)cc1 (stereo partly drawn)

— ChEMBL document CHEMBL1132224, “Synthesis and in vitro multidrug resistance modulating activity of a series of dihydrobenzopyrans and tetrahydroquinolines” (J Med Chem, 1999)
